According to ChEMBL document CHEMBL4376883, “Discovery and Optimization of Small Molecules Targeting the Protein-Protein Interaction of Heat Shock Protein 90 (Hsp90) and Cell Division Cycle 37 as Orally Active Inhibitors for the Treatment of Colorectal Cancer” (J Med Chem, 2020):

Experiments:
[1] = target: Heat shock protein HSP 90-beta/Hsp90 co-chaperone Cdc37 (Homo sapiens) (UniProt P08238+Q16543); assay: Inhibition of His-tagged HSP90/GST-tagged Cdc37 (unknown origin) protein-protein interaction at 100 uM measured after 1 hr by HTRF assay relative to control; assay type: protein-complex assay
Method in brief: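 His-Hsp90 and GST-Cdc37 were premixed at a final 80 nM in PBS with 200 mM KF, pH 7.4. Compound was added and the mix incubated 1 h at 37 °C, then read by HTRF. Inhibition rate was taken at 100 μM compound.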

[2] = tested on: HCT-116; assay: Antiproliferative activity against human HCT116 cells measured after 72 hrs by CCK8 assay; assay type: functional, cell-based; conditions: HCT-116, 72 h
Method in brief: (§1)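 Cells grown in RPMI 1640 with 10% FBS at 37 °C, 5% CO2; STR-authenticated and mycoplasma-checked. Seeded at 3000-5000 cells/well and left 24 h. Serial compound dilutions added for 72 h, with matched DMSO as control. Viability read by CCK8 kit using the standard protocol. IC50 values derived from at least three parallel experiments.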

[3] = target: T1, Heat shock protein HSP90 (Homo sapiens, UniProt P07900+P08238); assay: Binding affinity to recombinant […] HSP90 N-terminal domain (9 to 236 residues) (unknown origin) expressed in Escherichia coli BL21 (DE3) by isothermal calorimetric method
Method in brief: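 ITC: 50 µM Hsp90 in the cell and 300 µM compound in the syringe, both in 20 mM Tris-HCl, 150 mM NaCl, pH 7.4. Nineteen injections at 180 s intervals with stirring at 1000 rpm.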

[4] = tested on: A549; assay: Antiproliferative activity against human A549 cells measured after 72 hrs by CCK8 assay; assay type: functional, cell-based; conditions: A549, 72 h; method in brief: as §1
[5] = target: T1, Heat shock protein HSP90; assay: Inhibition of recombinant full-length HSP90 ATPase activity N-terminal domain (9 to 236 residues) (unknown origin) expressed in Escherichia coli BL21 (DE3) measured after 1 hr by ADP hunter plus assay
[6] = target: T1, Heat shock protein HSP90; assay: Binding affinity to recombinant […] HSP90 N-terminal domain (9 to 236 residues) (unknown origin) expressed in Escherichia coli BL21 (DE3) assessed as change in melting temperature by SYPRO dye based thermal shift assay
Method in brief: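 Hsp90 N-terminal domain (10 µM) mixed with compound at 200, 100, 50 or 10 µM in 1× PBS, pH 8.0, with 6× SYPRO Orange. Heated from room temperature to 99 °C at 1 °C/min; fluorescence read at 492 nm excitation and 610 nm emission.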

[7] = Permeability of the compound at pH 7.4 by PAMPA; assay type: ADME; conditions: read-out: permeability
Method in brief: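 Permeability coefficient (Pe) was measured at pH 7.4 by double-sink PAMPA.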

[8] = tested on: L02; assay: Cytotoxicity against human L02 cells measured after 72 hrs by CCK8 assay; assay type: functional, cell-based; conditions: L02, 72 h; method in brief: as §1
[9] = target: T1, Heat shock protein HSP90; assay: Binding affinity to recombinant […] biotinylated-HSP90 N-terminal domain (9 to 236 residues) (unknown origin) expressed in Escherichia coli BL21 (DE3) by biolayer interferometry
Method in brief: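 Biotinylated Hsp90 (100 µg/mL) loaded onto streptavidin sensors prewetted 10 min in PBS with 0.05% BSA and 0.01% Tween 20. Analyte binding measured at 28 °C. Double reference subtraction applied; data fitted to a 1:1 model with K_D = K_off/K_on.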

[10] = Distribution coefficient, log D of the compound at pH 7.4 by potentiometric titration method; assay type: physicochemical; conditions: octanol/water
Method in brief: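 log D at pH 7.4 measured by potentiometric titration on a Gemini Profiler.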

`CCNc1nccc(Nc2ccc(N(CC(=O)OC)S(=O)(=O)c3c(C)cc(C)cc3C)cc2)n1` gave an inhibition [1] of under 50%.

`Cc1cc(C)c(S(=O)(=O)N(Cc2ccc(Cl)cc2)c2ccc(Nc3ccnc(N4CCCC4)n3)cc2)c(C)c1` showed an inhibition [1] of under 50%.

In the case of `O=S(=O)(Nc1ccc(Nc2ccnc(N3CCCC3)n2)cc1)c1ccc(C(F)(F)F)cc1`, the inhibition [1] is reported as under 20%.

`Cc1cc(C)c(S(=O)(=O)N(CC(=O)NO)c2ccc(Nc3ccnc(N4CCNCC4)n3)cc2)c(C)c1` gave an IC50 [2] of 3.94 µM, a Kd [3] of 5.49 µM and an inhibition [1] of 96.2%. The IC50 [4] was 16.2 µM, the IC50 [5] was over 100 µM and the ΔTm [6] was 1.59 °C. For the same compound, the Papp [7] was 44.1 ×10⁻⁶ cm/s, the IC50 [8] was 21.9 µM and the Kd [9] was 2.66 µM. It also gave a logD [10] of 0.82.

In the case of `Cc1cc(C)c(S(=O)(=O)N(CC(=O)O)c2ccc(Nc3ccnc(N4CCN(C)CC4)n3)cc2)c(C)c1`, the inhibition [1] is reported as 71.1%.

`COc1ccc(OC)c(S(=O)(=O)Nc2ccc(Nc3ccnc(N4CCCC4)n3)cc2)c1` gave an inhibition [1] of 41.8%.

`Cc1cc(C)c(S(=O)(=O)Nc2ccc(Nc3ccnc(N4CCCC4)n3)cc2)c(C)c1` gave an inhibition [1] of 66%.

`COC(=O)CN(c1ccc(Nc2ccnc(N3CCCCC3)n2)cc1)S(=O)(=O)c1c(C)cc(C)cc1C` showed an inhibition [1] of 79.1%.

In the case of `CC(C)(C)c1ccc(S(=O)(=O)Nc2ccc(Nc3ccnc(N4CCCC4)n3)cc2)cc1`, the inhibition [1] is reported as under 20%.

With `COC(=O)CN(c1ccc(Nc2ccnc(N3CCCC3)n2)cc1)S(=O)(=O)c1c(C)cc(C)cc1C` the inhibition [1] was 65.4%.

`CCC(CC)Nc1nccc(Nc2ccc(N(CC(=O)OC)S(=O)(=O)c3c(C)cc(C)cc3C)cc2)n1` gave an inhibition [1] of under 50%.

`COC(=O)CN(c1ccc(Nc2ccnc(NC3CC3)n2)cc1)S(=O)(=O)c1c(C)cc(C)cc1C` gave an inhibition [1] of under 50%.

In the case of `Cc1cc(C)c(S(=O)(=O)N(Cc2ccc(C(C)C)cc2)c2ccc(Nc3ccnc(N4CCCC4)n3)cc2)c(C)c1`, the inhibition [1] is reported as under 50%.

`COC(=O)CN(c1ccc(Nc2ccnc(N3CCNCC3)n2)cc1)S(=O)(=O)c1c(C)cc(C)cc1C` showed an IC50 [2] of 6.25 µM, a Kd [3] of 1.73 µM and an inhibition [1] of 95.5%. The IC50 [4] was 43.3 µM, the IC50 [5] was over 100 µM and the ΔTm [6] was 3.53 °C. For the same compound, the Papp [7] was 101 ×10⁻⁶ cm/s, the IC50 [8] was over 50 µM and the Kd [9] was 1.97 µM. For the same compound, the logD [10] was 2.63.

`CCN(CC)c1nccc(Nc2ccc(N(CC(=O)OC)S(=O)(=O)c3c(C)cc(C)cc3C)cc2)n1` gave an inhibition [1] of under 50%.

Compound `COC(=O)CN(c1ccc(Nc2ccnc(N3CCN(C)CC3)n2)cc1)S(=O)(=O)c1c(C)cc(C)cc1C` has an inhibition [1] of 70.1%.

For `Cc1cc(C)c(S(=O)(=O)N(CC#N)c2ccc(Nc3ccnc(N4CCNCC4)n3)cc2)c(C)c1`, the inhibition [1] was 64.3%, the IC50 [5] was over 100 µM and the ΔTm [6] was 1.1 °C. The Papp [7] was 61.5 ×10⁻⁶ cm/s and the logD [10] was 2.01.
